Results reported in ChEMBL document CHEMBL1121813, “Dihydrochalcone sweeteners. A study of the atypical temporal phenomena” (1981).

Tests used:
Homo sapiens [1] = species on record: Homo sapiens; test: Percentage of judgments reporting an aftertaste at a concentration of 1000 ppm and character thereof; format: functional
Outline: (§1)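 Trained judges tasted aqueous solutions of the compounds, which had to be ≥95 weight percent pure and to have passed mutagenicity and single oral dose toxicity screening. The value is the percentage of panel judgments reporting an aftertaste. Where given, its character is recorded as sweet, bitter or bitter-sweet.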

Homo sapiens [2] = species on record: Homo sapiens; test: Experimentally determined perceived intensity of compound at a concentration of 1000 ppm (mean value); format: functional
Outline: (§2)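 Trained human sensory panel of judges tasted aqueous solutions of the compound. Samples had to be ≥95 weight % pure (HPLC, proton titration, Karl Fischer), non-mutagenic in five Salmonella typhimurium strains with and without microsomal activation, and non-toxic in a single-oral-dose mouse test. Perceived intensity (Ip) was read from time–intensity curves at 4- or 6-s intervals and averaged. Outliers at the 95% level were rejected by t-value. Values reported as mean (2Sm).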

Homo sapiens [3] = species on record: Homo sapiens; test: Number of taste judgments per compound; format: functional
Homo sapiens [4] = species on record: Homo sapiens; test: Sour character at a concentration of 252 ppm (mean value); format: functional
Outline: (§3)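 Trained human sensory panel (Swartz method) tasted dilute aqueous solutions of the compounds, which had to be ≥95 weight percent pure and free of mutagenicity and toxicity. Taste character is reported as the mean value with 2S_m limits. Data deviating excessively at the 95% confidence level were rejected by the t-value method.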

Homo sapiens [5] = species on record: Homo sapiens; test: Salty character at a concentration of 252 ppm (mean value); format: functional; outline: as §3
Homo sapiens [6] = species on record: Homo sapiens; test: Intensity calculated on a molar basis relative to a 0.25 M sucrose solution at a concentration of 252 ppm (mean value); format: functional
Outline: (§4)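 Trained human judges tasted aqueous solutions of the test compound; compounds were first required to be ≥95 weight percent pure and free of mutagenicity (five Salmonella typhimurium strains, ± microsomal activation) and of single oral dose mouse toxicity. Molar intensity I_m = perceived intensity × (0.25 M sucrose / compound molar concentration). The mean is reported with 2S_m limits; outliers were rejected at 95% confidence by t-value.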

Homo sapiens [7] = species on record: Homo sapiens; test: Sweet / Bitter character at a concentration of 252 ppm (mean value); 6/94; format: functional
Homo sapiens [8] = species on record: Homo sapiens; test: Experimentally determined perceived intensity of compound at a concentration of 252 ppm (mean value); format: functional; outline: as §2
Homo sapiens [9] = species on record: Homo sapiens; test: Other taste character at a concentration of 252 ppm (mean value); format: functional; outline: as §3
Homo sapiens [10] = species on record: Homo sapiens; test: Intensity calculated on a weight basis relative to an 85500 ppm sucrose solution at a concentration of 252 ppm (mean value); format: functional
Outline: (§5)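 Trained human panel tasted aqueous solutions of purity-checked (≥95 weight percent) compounds cleared for mutagenicity and mouse oral toxicity. Weight-basis intensity I_w = perceived intensity × (85500 ppm sucrose / compound concentration in ppm). The mean is reported with 2S_m limits; data deviating excessively at 95% confidence were rejected by the t-value method.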

Homo sapiens [11] = species on record: Homo sapiens; test: Sweet character at a concentration of 252 ppm (mean value); format: functional; outline: as §3
Homo sapiens [12] = species on record: Homo sapiens; test: Percentage of judgments reporting an aftertaste at a concentration of 252 ppm and character thereof; format: functional; outline: as §1
Homo sapiens [13] = species on record: Homo sapiens; test: Bitter character at a concentration of 252 ppm (mean value); format: functional
Outline: (§6)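 Trained human panel tasted aqueous solutions. Each judge reported whether there was an aftertaste and its character (sweet, bitter or bitter-sweet). The value is the percentage of judgments reporting a bitter aftertaste.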

Homo sapiens [14] = species on record: Homo sapiens; test: Bitter character at a concentration of 720 ppm (mean value); format: functional; outline: as §6
Homo sapiens [15] = species on record: Homo sapiens; test: Salty character at a concentration of 720 ppm (mean value); format: functional
Homo sapiens [16] = species on record: Homo sapiens; test: Percentage of judgments reporting an aftertaste at a concentration of 720 ppm and character thereof; format: functional
Homo sapiens [17] = species on record: Homo sapiens; test: Sweet character at a concentration of 720 ppm (mean value); format: functional
Homo sapiens [18] = species on record: Homo sapiens; test: Intensity calculated on a weight basis relative to an 85500 ppm sucrose solution at a concentration of 720 ppm (mean value); format: functional; outline: as §5
Homo sapiens [19] = species on record: Homo sapiens; test: Intensity calculated on a molar basis relative to a 0.25 M sucrose solution at a concentration of 720 ppm (mean value); format: functional; outline: as §4
Homo sapiens [20] = species on record: Homo sapiens; test: Sour character at a concentration of 720 ppm (mean value); format: functional
Homo sapiens [21] = species on record: Homo sapiens; test: Other taste character at a concentration of 720 ppm (mean value); format: functional; outline: as §3
Homo sapiens [22] = species on record: Homo sapiens; test: Experimentally determined perceived intensity of compound at a concentration of 720 ppm (mean value); format: functional; outline: as §2
Homo sapiens [23] = species on record: Homo sapiens; test: Sweet / Bitter character at a concentration of 720 ppm (mean value); 50/50; format: functional
Homo sapiens [24] = species on record: Homo sapiens; test: Experimentally determined perceived intensity of compound at a concentration of 690 ppm (mean value); format: functional; outline: as §2
Homo sapiens [25] = species on record: Homo sapiens; test: Sweet character at a concentration of 249 ppm (mean value); format: functional
Homo sapiens [26] = species on record: Homo sapiens; test: Percentage of judgments reporting an aftertaste at a concentration of 249 ppm and character thereof; format: functional; outline: as §1
Homo sapiens [27] = species on record: Homo sapiens; test: Bitter character at a concentration of 249 ppm (mean value); format: functional; outline: as §6
Homo sapiens [28] = species on record: Homo sapiens; test: Intensity calculated on a weight basis relative to an 85500 ppm sucrose solution at a concentration of 249 ppm (mean value); format: functional; outline: as §5
Homo sapiens [29] = species on record: Homo sapiens; test: Other taste character at a concentration of 249 ppm (mean value); format: functional; outline: as §3
Homo sapiens [30] = species on record: Homo sapiens; test: Sweet / Bitter character at a concentration of 249 ppm (mean value); 97/3; format: functional
Homo sapiens [31] = species on record: Homo sapiens; test: Salty character at a concentration of 249 ppm (mean value); format: functional
Homo sapiens [32] = species on record: Homo sapiens; test: Intensity calculated on a molar basis relative to a 0.25 M sucrose solution at a concentration of 249 ppm (mean value); format: functional; outline: as §4
Homo sapiens [33] = species on record: Homo sapiens; test: Experimentally determined perceived intensity of compound at a concentration of 249 ppm (mean value); format: functional; outline: as §2
Homo sapiens [34] = species on record: Homo sapiens; test: Sour character at a concentration of 249 ppm (mean value); format: functional
Homo sapiens [35] = species on record: Homo sapiens; test: Bitter character at a concentration of 250 ppm (mean value); format: functional; outline: as §6
Homo sapiens [36] = species on record: Homo sapiens; test: Intensity calculated on a molar basis relative to a 0.25 M sucrose solution at a concentration of 250 ppm (mean value); format: functional; outline: as §4
Homo sapiens [37] = species on record: Homo sapiens; test: Sweet / Bitter character at a concentration of 250 ppm (mean value); 69/31; format: functional
Homo sapiens [38] = species on record: Homo sapiens; test: Sweet character at a concentration of 250 ppm (mean value); format: functional; outline: as §3
Homo sapiens [39] = species on record: Homo sapiens; test: Salty character at a concentration of 250 ppm (mean value); format: functional; outline: as §3
Homo sapiens [40] = species on record: Homo sapiens; test: Percentage of judgments reporting an aftertaste at a concentration of 250 ppm and character thereof; format: functional; outline: as §1
Homo sapiens [41] = species on record: Homo sapiens; test: Intensity calculated on a weight basis relative to an 85500 ppm sucrose solution at a concentration of 250 ppm (mean value); format: functional; outline: as §5
Homo sapiens [42] = species on record: Homo sapiens; test: Sour character at a concentration of 250 ppm (mean value); format: functional; outline: as §3
Homo sapiens [43] = species on record: Homo sapiens; test: Experimentally determined perceived intensity of compound at a concentration of 250 ppm (mean value); format: functional; outline: as §2
Homo sapiens [44] = species on record: Homo sapiens; test: Other taste character at a concentration of 250 ppm (mean value); format: functional; outline: as §3
Homo sapiens [45] = species on record: Homo sapiens; test: Percentage of judgments reporting an aftertaste at a concentration of 90 ppm and character thereof; format: functional
Homo sapiens [46] = species on record: Homo sapiens; test: Intensity calculated on a molar basis relative to a 0.25 M sucrose solution at a concentration of 90 ppm (mean value); format: functional; outline: as §4
Homo sapiens [47] = species on record: Homo sapiens; test: Bitter character at a concentration of 90 ppm (mean value); format: functional; outline: as §6
Homo sapiens [48] = species on record: Homo sapiens; test: Sour character at a concentration of 90 ppm (mean value); format: functional
Homo sapiens [49] = species on record: Homo sapiens; test: Other taste character at a concentration of 90 ppm (mean value); format: functional; outline: as §3
Homo sapiens [50] = species on record: Homo sapiens; test: Experimentally determined perceived intensity of compound at a concentration of 90 ppm (mean value); format: functional; outline: as §2
Homo sapiens [51] = species on record: Homo sapiens; test: Sweet character at a concentration of 90 ppm (mean value); format: functional
Homo sapiens [52] = species on record: Homo sapiens; test: Intensity calculated on a weight basis relative to an 85500 ppm sucrose solution at a concentration of 90 ppm (mean value); format: functional; outline: as §5
Homo sapiens [53] = species on record: Homo sapiens; test: Salty character at a concentration of 90 ppm (mean value); format: functional
Homo sapiens [54] = species on record: Homo sapiens; test: Sweet / Bitter character at a concentration of 90 ppm (mean value); 91/9

COc1ccc(CNC(=O)c2c(O)cc(O)cc2O)cc1O
Judgments (Homo sapiens [1]): 0
IP (Homo sapiens [2]): 0
Judgments (Homo sapiens [3]): 1

COc1ccc(CCC(=O)c2c(O)cc(OCC(=O)[O-])cc2O)cc1N.[Na+]
Taste character (Homo sapiens [4]): 0
Taste character (Homo sapiens [5]): 1
IM (Homo sapiens [6]): 230
Taste character (Homo sapiens [7]): 6
IP (Homo sapiens [8]): 0.08
Taste character (Homo sapiens [9]): 15
IW (Homo sapiens [10]): 200
Taste character (Homo sapiens [11]): 5
Judgments (Homo sapiens [12]): 58
Judgments (Homo sapiens [3]): 12
Taste character (Homo sapiens [13]): 79

COc1ccc(CCC(=O)c2c(O)cc(OCCCN)cc2O)cc1O
Taste character (Homo sapiens [14]): 50
Taste character (Homo sapiens [15]): 0
Judgments (Homo sapiens [16]): 100
Taste character (Homo sapiens [17]): 50
IW (Homo sapiens [18]): 180
IM (Homo sapiens [19]): 190
Taste character (Homo sapiens [20]): 0
Taste character (Homo sapiens [21]): 0
IP (Homo sapiens [22]): 1.5
Judgments (Homo sapiens [3]): 1
Taste character (Homo sapiens [23]): 50

COc1ccc(/C=C/C(=O)c2c(O)cc(OCC(=O)[O-])cc2O)cc1O.[Na+]
IP (Homo sapiens [24]): 0
Judgments (Homo sapiens [3]): 1

COc1ccc(CCC(=O)c2c(O)cc(OCC(=O)CC(=O)[O-])cc2O)cc1O.[Na+]
Taste character (Homo sapiens [25]): 85
Judgments (Homo sapiens [26]): 100
Taste character (Homo sapiens [27]): 3
IW (Homo sapiens [28]): 310
Taste character (Homo sapiens [29]): 12
Taste character (Homo sapiens [30]): 97
Taste character (Homo sapiens [31]): 0
IM (Homo sapiens [32]): 380
IP (Homo sapiens [33]): 0.89
Taste character (Homo sapiens [34]): 0
Judgments (Homo sapiens [3]): 24

COc1ccc(CCC(=O)c2c(O)cc(OC(CCCO)C(=O)[O-])cc2O)cc1O.[Na+] (stereo not given)
Taste character (Homo sapiens [35]): 31
IM (Homo sapiens [36]): 43
Taste character (Homo sapiens [37]): 69
Taste character (Homo sapiens [38]): 69
Taste character (Homo sapiens [39]): 0
Judgments (Homo sapiens [40]): 0
IW (Homo sapiens [41]): 34
Taste character (Homo sapiens [42]): 0
IP (Homo sapiens [43]): 0.1
Taste character (Homo sapiens [44]): 0
Judgments (Homo sapiens [3]): 4

COc1ccc(CCC(=O)c2c(O)cc(O)cc2O)cc1O
Judgments (Homo sapiens [45]): 70
IM (Homo sapiens [46]): 750
Taste character (Homo sapiens [47]): 8
Taste character (Homo sapiens [48]): 0
Taste character (Homo sapiens [49]): 4
IP (Homo sapiens [50]): 0.89
Taste character (Homo sapiens [51]): 83
IW (Homo sapiens [52]): 850
Taste character (Homo sapiens [53]): 5
Taste character (Homo sapiens [54]): 91
Judgments (Homo sapiens [3]): 10
